Drawing on ChEMBL document CHEMBL1153377, “8-Bromo-9-alkyl adenine derivatives as tools for developing new adenosine A2A and A2B receptors ligands” (Bioorg Med Chem, 2009), this text covers Ki for 26 molecules.

In assay [1] the target is T1, Adenosine receptor A2b (Homo sapiens, UniProt P29275).
T1 sequence (P29275 whole entry): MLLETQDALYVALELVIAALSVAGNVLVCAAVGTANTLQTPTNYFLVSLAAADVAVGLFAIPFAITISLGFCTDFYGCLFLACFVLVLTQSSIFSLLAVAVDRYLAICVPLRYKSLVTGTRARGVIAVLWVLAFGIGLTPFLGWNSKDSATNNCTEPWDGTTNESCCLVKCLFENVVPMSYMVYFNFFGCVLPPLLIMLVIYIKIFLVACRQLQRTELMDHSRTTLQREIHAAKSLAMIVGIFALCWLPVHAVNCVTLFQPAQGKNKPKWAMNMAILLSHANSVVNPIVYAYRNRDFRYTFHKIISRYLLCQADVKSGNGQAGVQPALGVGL
As to the kind of experiment: Antagonist activity at human adenosine A2B receptor expressed in CHO cells assessed as inhibition of NECA-stimulated adenylyl cyclase activity. The assay is classed as functional, cell-based. The essentials:
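Membranes from CHO cells stably transfected with human A2B receptor, prepared by a single high-speed centrifugation of the homogenate, resuspended in 50 mM Tris/HCl pH 7.4 and used at once. Inhibition of NECA-stimulated adenylyl cyclase activity measured; IC50 converted to Ki by Cheng-Prusoff equation.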

Assay [2] concerns the target Adenosine receptor A2a (Homo sapiens, UniProt P29274). The assay is described as follows: Displacement of [3H]NECA from human adenosine A2A receptor expressed in CHO cells. The assay is classed as cell-based. Summed up: (§1)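 CHO cells stably expressing human receptor; membranes from a two-step spin (1000 g, then 100,000 g), resuspended in binding buffer, stored -80 °C. Competition with [3H]NECA at 30 nM (A2A) or 10 nM (A3); nonspecific binding defined with […]. Ki derived from competition experiments.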

Assay [3] concerns the target T2, Adenosine receptor A1 (Homo sapiens, UniProt P30542).
T2 sequence (P30542 whole entry): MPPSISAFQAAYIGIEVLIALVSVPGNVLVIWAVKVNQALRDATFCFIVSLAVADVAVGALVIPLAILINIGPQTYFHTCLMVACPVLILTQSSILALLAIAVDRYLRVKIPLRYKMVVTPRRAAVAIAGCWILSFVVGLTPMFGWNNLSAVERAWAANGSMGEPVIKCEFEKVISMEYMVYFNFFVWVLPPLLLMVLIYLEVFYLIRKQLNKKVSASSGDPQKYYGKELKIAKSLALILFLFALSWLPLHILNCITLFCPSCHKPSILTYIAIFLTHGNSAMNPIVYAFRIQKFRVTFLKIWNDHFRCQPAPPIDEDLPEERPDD
As to the kind of experiment: Displacement of [3H]CCPA from human adenosine A1 receptor expressed in CHO cells. The format is cell-based. Summed up: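 Membranes from CHO cells stably expressing human A1 receptor (1000 g spin to clear nuclei, then 100,000 g pellet, stored -80 °C in binding buffer). Competition binding with 1 nM [3H]CCPA; nonspecific binding defined with 1 mM theophylline. Ki calculated from competition curves.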
On the technique in general: Displacement assays read how much labelled ligand stays bound in the presence of the test substance.

The target in assay [4] is T3, Adenosine receptor A3 (Homo sapiens, UniProt P0DMS8).
T3 sequence (P0DMS8 whole entry): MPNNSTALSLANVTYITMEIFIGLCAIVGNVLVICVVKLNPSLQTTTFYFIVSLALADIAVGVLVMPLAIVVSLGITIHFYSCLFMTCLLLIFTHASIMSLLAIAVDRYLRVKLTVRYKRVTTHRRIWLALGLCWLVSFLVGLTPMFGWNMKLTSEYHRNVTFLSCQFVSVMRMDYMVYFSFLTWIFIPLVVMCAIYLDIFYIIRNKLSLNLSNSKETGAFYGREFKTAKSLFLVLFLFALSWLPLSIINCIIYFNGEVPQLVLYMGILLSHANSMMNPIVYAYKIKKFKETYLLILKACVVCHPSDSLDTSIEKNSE
The assay is described as follows: Displacement of [3H]NECA from human adenosine A3 receptor expressed in CHO cells. The assay is classed as cell-based. The essentials:
as §1

Sequence of Adenosine receptor A2a (P29274 whole entry): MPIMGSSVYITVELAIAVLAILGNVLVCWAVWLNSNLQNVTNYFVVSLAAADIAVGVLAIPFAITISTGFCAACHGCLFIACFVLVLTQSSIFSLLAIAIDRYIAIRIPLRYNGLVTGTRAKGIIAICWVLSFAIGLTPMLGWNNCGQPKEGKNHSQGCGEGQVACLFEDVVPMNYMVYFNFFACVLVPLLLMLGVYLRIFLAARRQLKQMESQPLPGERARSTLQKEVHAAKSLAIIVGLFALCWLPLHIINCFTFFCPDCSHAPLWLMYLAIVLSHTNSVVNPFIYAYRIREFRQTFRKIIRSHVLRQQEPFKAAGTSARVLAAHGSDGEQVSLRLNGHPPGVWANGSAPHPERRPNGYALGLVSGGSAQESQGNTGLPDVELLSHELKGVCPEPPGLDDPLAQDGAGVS

On to `CC(C)Cn1cnc2ncnc(N)c21`, for which the Ki (as a rule, the dissociation constant of the complex between target and ligand, obtained from inhibition or displacement) in assay [1] is more than 30 µM; in assay [2], more than 100 µM; in assay [3], more than 100 µM; in assay [4], more than 100 µM.

Take `Nc1ncnc2c1ncn2Cc1ccccc1` [9-BENZYL-9H-ADENINE]: the Ki in assay [1] was more than 30 µM; in assay [2] it was 8.5 µM; in assay [3], more than 100 µM; in assay [4], more than 100 µM.

As for `CCCn1c(Br)nc2c(N)ncnc21`, the Ki in assay [1] is 0.2 µM; in assay [2], 0.3 µM; in assay [3], 1.1 µM; in assay [4], not below 100 µM.

Consider `CC(C)n1cnc2ncnc(N)c21`, for which the Ki in assay [1] is more than 30 µM; in assay [2], 12 µM; in assay [3], 20 µM; in assay [4], more than 100 µM.

`CC(C)Cn1c(Br)nc2c(N)ncnc21`: the Ki in assay [1] came to 4.2 µM; in assay [2] it was 6 µM; in assay [3], 4.9 µM; in assay [4], 15 µM.

`Nc1ncnc2c1ncn2C1CCC1`: the Ki came to 17 µM in assay [1], 4.8 µM in assay [2], 8.7 µM in assay [3] and 33 µM in assay [4].

Take `C=CCn1c(Br)nc2c(N)ncnc21`: the Ki was 4.6 µM in assay [1], 0.73 µM in assay [2], 8.4 µM in assay [3] and 20 µM in assay [4].

Consider `Nc1ncnc2c1nc(Br)n2C1CCCCCC1`, for which the Ki is more than 30 µM in assay [1], more than 100 µM in assay [2], more than 100 µM in assay [3] and more than 100 µM in assay [4].

As for `Nc1ncnc2c1ncn2CCc1ccccc1`, the Ki in assay [1] was more than 30 µM; in assay [2], 9.6 µM; in assay [3], more than 100 µM; in assay [4], more than 100 µM.

Turning to `Cn1cnc2ncnc(N)c21`, the Ki in assay [1] is more than 30 µM; in assay [2], more than 100 µM; in assay [3], more than 100 µM; in assay [4], more than 100 µM.

Consider `Nc1ncnc2c1nc(Br)n2C1CCCC1`, for which the Ki in assay [1] came to 0.86 µM; in assay [2] it was 1.9 µM; in assay [3], 1 µM; in assay [4] it was 4.2 µM.

In the case of `Nc1ncnc2c1nc(Br)n2CCO`, the Ki is 2.8 µM in assay [1], 0.62 µM in assay [2], 1.5 µM in assay [3] and more than 100 µM in assay [4].

In the case of `CC(O)Cn1c(Br)nc2c(N)ncnc21` (centres undefined), the Ki is 0.64 µM in assay [1], 1.1 µM in assay [2], 2.9 µM in assay [3] and not below 100 µM in assay [4].

As for `Nc1ncnc2ncn(CCCO)c12`, the Ki is more than 30 µM in assay [1], more than 100 µM in assay [2], more than 100 µM in assay [3] and more than 100 µM in assay [4].

Take `CCCn1cnc2ncnc(N)c21`: the Ki in assay [1] was more than 30 µM; in assay [2], 18 µM; in assay [3], more than 100 µM; in assay [4], more than 100 µM.

As to `CC(O)Cn1cnc2c(N)ncnc21` (centres undefined), the Ki in assay [1] was more than 30 µM; in assay [2] it was 3.1 µM; in assay [3], 29 µM; in assay [4] it was more than 100 µM.

On to `Nc1ncnc2c1ncn2C1CCCCCC1`, for which the Ki in assay [1] was more than 30 µM; in assay [2] it was 11 µM; in assay [3] it was more than 100 µM; in assay [4], more than 100 µM.

As to `CCn1c(Br)nc2c(N)ncnc21`, the Ki in assay [1] came to 0.84 µM; in assay [2], 0.052 µM; in assay [3], 0.28 µM; in assay [4], 28 µM.

In the case of `Nc1ncnc2nc(Br)[nH]c12`, the Ki in assay [1] was more than 30 µM; in assay [2] it was 3.2 µM; in assay [3] it was 33 µM; in assay [4] it was more than 10 µM.

Take `CCC(C)n1cnc2c(N)ncnc21` (centres undefined): the Ki in assay [1] is 19 µM; in assay [2], 16 µM; in assay [3], 34 µM; in assay [4], more than 100 µM.

With `Nc1ncnc2c1nc(Br)n2CC(O)CO` (centres undefined), the inhibition constant (Ki) in assay [1] is 7.1 µM; in assay [2], 4 µM; in assay [3], 16 µM; in assay [4], not below 100 µM.

In the case of `CCCCn1c(Br)nc2c(N)ncnc21`, the Ki is 5.6 µM in assay [1], 0.73 µM in assay [2], 3.2 µM in assay [3] and more than 100 µM in assay [4].

As to `Nc1ncnc2c1nc(Br)n2Cc1ccccc1`, the Ki was more than 30 µM in assay [1], 6.1 µM in assay [2], 6.7 µM in assay [3] and not below 100 µM in assay [4].

As for `Nc1ncnc2c1ncn2C[C@H](O)CO` [(S)-DHPA], the Ki in assay [1] was more than 30 µM; in assay [2], 8.5 µM; in assay [3], more than 100 µM; in assay [4], more than 100 µM.

On to `Nc1ncnc2ncn(CC(O)CO)c12` (centres undefined), for which the Ki in assay [1] is more than 30 µM; in assay [2], more than 100 µM; in assay [3], more than 100 µM; in assay [4] it was more than 100 µM.

Consider `Nc1ncnc2c1ncn2C1CCCC1`, for which the Ki is more than 30 µM in assay [1], 1.8 µM in assay [2], 10 µM in assay [3] and 13 µM in assay [4].
